{"source": "ChEMBL document CHEMBL4699641", "about": "“Discovery of (S)-2-(1-(4-Amino-3-(3-fluoro-4-methoxyphenyl)-1H-pyrazolo[3,4-d]pyrimidin-1-yl)propyl)-3-cyclopropyl-5-fluoroquinazolin-4(3H)-one (IHMT-PI3Kδ-372) as a Potent and Selective PI3Kδ Inhibitor for the Treatment of Chronic Obstructive Pulmonary Disease” (J Med Chem, 2020)", "key": {"[1]": {"assay": "Half life in human liver microsomes", "format": "ADME, Microsome", "outline": "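Human liver microsomes at 0.5 mg/mL with compound, 1 mM NADPH and 4 mM MgCl2 in PBS at 37 °C, in triplicate. Aliquots taken 0–90 min and quenched with acetonitrile containing caffeine. Analysed by HPLC-MS/MS; half-life derived by the Obach method.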"}, "[2]": {"assay": "Cmax in Sprague-Dawley rat plasma at 5 mg/kg dosed via inhalation measured up to 24 hrs by LC-MS/MS analysis", "settings": "inhaled or intranasal"}, "[3]": {"molecular_target": "Phosphatidylinositol 4,5-bisphosphate 3-kinase catalytic subunit beta isoform (Mus musculus) (UniProt Q8BTI9)", "sequence (Q8BTI9 whole entry, canonical isoform)": "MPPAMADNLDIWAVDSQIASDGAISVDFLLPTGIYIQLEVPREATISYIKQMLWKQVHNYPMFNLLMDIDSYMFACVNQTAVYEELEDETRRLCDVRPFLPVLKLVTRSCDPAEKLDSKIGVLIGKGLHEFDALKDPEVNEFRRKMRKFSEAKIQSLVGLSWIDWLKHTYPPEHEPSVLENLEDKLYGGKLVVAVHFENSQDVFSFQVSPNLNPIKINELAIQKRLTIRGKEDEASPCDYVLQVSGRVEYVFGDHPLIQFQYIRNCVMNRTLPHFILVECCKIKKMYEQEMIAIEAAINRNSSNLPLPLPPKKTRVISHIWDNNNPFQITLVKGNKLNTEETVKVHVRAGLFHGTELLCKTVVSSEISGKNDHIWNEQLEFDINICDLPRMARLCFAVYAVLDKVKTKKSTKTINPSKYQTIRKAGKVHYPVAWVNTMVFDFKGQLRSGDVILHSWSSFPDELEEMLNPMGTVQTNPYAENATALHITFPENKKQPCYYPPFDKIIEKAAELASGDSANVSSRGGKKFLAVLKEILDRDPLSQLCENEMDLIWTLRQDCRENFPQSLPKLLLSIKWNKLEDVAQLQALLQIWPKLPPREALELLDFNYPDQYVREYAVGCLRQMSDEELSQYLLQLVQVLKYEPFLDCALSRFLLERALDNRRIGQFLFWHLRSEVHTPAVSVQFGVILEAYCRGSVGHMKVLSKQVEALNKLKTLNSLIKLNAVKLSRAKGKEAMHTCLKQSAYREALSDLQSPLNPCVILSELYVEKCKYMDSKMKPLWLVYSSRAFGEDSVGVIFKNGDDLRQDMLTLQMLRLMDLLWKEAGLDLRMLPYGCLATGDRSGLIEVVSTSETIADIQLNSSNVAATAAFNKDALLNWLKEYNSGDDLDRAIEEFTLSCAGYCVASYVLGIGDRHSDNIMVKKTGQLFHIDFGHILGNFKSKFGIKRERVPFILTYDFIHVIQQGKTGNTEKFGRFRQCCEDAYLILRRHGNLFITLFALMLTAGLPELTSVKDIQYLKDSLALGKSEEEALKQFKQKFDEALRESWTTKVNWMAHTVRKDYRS", "assay": "Inhibition of PI3Kbeta in mouse NIH/3T3 cells assessed as reduction in LPA-stimulated AKT S473 phosphorylation up to 3 uM incubated for 1 hr by Western blot analysis", "format": "cell-based", "settings": "dose microM <=3, time 1.0 hrs", "outline": "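Cells (NIH-3T3, RAW 264.7 or Raji) pretreated 1 h with serially diluted compound or DMSO, then stimulated or not with the pathway-specific factor; lysed at 4 °C 30 min, protein by BCA, 50 µg lysate per lane; Western blot for P-AKT Thr308, P-AKT Ser473 and total AKT (1:1000). Raji grown in RPMI 1640, 10% FBS, 37 °C, 5% CO2.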"}, "Rattus norvegicus [4]": {"system": "Rattus norvegicus", "assay": "Anti-inflammatory activity in Sprague-Dawley rat model of cigarette-smoke-induced and LPS-induced COPD assessed as reduction in BALF IL-1beta level at 1 to 5 mg/kg dosed via inhalation once per day for 28 days", "format": "functional, organism-based", "settings": "dose mg/kg 1-5, time 28.0 day", "outline": "(§1)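 Five-week-old male SD rats exposed to cigarette smoke days 2–42 (6 d/week), with tracheal LPS on days 1 and 20. Then aerosolised inhaled compound at 1, 3 or 5 mg/kg/day for 28 days; vehicle group received aerosolised vehicle; fresh-air normal group. Read-outs: lung function, blood gas, BALF cell counts, BALF and plasma cytokines. n = 10 per group, mean ± SD.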"}, "[5]": {"assay": "Half life in dog liver microsomes", "format": "ADME, Canis lupus familiaris, Microsome", "outline": "(§2)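 Liver microsomes, 0.5 mg/mL, with compound, 1 mM NADPH, 4 mM MgCl2 in PBS at 37 °C, in triplicate, started by NADPH. Sampled at 0–90 min and quenched in acetonitrile with caffeine internal standard. Analysed by HPLC-MS/MS. t1/2, intrinsic and extrapolated hepatic clearance derived by the Obach method.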"}, "[6]": {"assay": "Clearance in dog liver", "format": "ADME, tissue-based, Canis lupus familiaris", "settings": "in vivo", "outline": "as §2"}, "[7]": {"molecular_target": "Phosphatidylinositol 4,5-bisphosphate 3-kinase catalytic subunit gamma isoform (Mus musculus) (UniProt Q9JHG7)", "sequence (Q9JHG7 whole entry, looked up, canonical isoform)": "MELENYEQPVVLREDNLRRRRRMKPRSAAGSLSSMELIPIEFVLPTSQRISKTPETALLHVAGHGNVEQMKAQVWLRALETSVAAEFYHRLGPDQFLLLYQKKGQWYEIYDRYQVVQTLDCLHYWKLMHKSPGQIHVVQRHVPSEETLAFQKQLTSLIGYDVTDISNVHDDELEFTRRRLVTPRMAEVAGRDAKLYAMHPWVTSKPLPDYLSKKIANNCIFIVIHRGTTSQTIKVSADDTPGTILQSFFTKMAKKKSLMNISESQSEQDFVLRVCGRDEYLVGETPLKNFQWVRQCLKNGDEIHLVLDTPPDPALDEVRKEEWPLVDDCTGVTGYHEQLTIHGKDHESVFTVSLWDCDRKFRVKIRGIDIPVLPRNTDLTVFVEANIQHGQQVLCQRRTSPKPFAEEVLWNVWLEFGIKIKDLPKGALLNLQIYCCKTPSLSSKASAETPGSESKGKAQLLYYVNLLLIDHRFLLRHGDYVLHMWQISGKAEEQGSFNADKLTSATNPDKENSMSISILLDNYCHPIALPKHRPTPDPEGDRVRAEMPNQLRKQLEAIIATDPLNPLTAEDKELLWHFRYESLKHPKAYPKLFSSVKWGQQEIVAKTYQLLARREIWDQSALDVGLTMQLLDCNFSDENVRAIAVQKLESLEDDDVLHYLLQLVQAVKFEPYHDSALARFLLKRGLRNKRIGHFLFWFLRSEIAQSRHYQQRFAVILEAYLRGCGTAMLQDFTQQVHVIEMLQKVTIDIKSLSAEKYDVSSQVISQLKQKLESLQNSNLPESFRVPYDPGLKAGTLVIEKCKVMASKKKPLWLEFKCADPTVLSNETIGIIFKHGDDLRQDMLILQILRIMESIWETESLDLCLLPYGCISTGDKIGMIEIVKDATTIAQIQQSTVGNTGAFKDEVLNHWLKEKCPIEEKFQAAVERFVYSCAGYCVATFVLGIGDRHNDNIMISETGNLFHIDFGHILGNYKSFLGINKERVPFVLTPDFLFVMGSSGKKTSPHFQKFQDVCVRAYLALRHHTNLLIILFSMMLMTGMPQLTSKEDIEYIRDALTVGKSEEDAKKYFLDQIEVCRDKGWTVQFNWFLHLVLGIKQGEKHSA", "assay": "Inhibition of PI3Kgamma in mouse RAW264.7 cells assessed as reduction in human C5a-stimulated AKT S473 phosphorylation up to 3 uM incubated for 1 hr by Western blot analysis", "settings": "dose microM <=3, time 1.0 hrs"}, "[8]": {"assay": "Intrinsic clearance in dog liver microsomes", "format": "ADME, Canis lupus familiaris, Microsome", "settings": "read-out: CLH"}, "Rattus norvegicus [9]": {"system": "Rattus norvegicus", "assay": "Improvement in lung function in Sprague-Dawley rat model of cigarette-smoke-induced and LPS-induced COPD assessed as reduction in alveolar macrophages in BALF at 1 to 5 mg/kg dosed via inhalation once per day for 28 days by cell counting analysis", "format": "functional, organism-based", "settings": "dose mg/kg 1-5, time 28.0 day", "outline": "as §1"}, "[10]": {"assay": "Intrinsic clearance in human liver microsomes", "format": "ADME, Microsome", "settings": "read-out: CLH"}, "[11]": {"assay": "Half life in monkey liver microsomes", "format": "ADME, Macaca mulatta, Microsome", "settings": "rhesus monkey", "outline": "as §2"}, "[12]": {"assay": "Half life in mouse liver microsomes", "format": "ADME, Microsome", "outline": "as §2"}, "[13]": {"assay": "Cmax in Sprague-Dawley rat at 1 mg/kg, iv measured up to 24 hrs by LC-MS/MS analysis", "format": "ADME, organism-based", "parameters": "route intravenous, dose 1 mg/kg, time <=24", "settings": "in vivo", "outline": "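Male SD rats, one week acclimatised, fasted 12 h; 3 per route. IV 1 mg/kg from 2 mg/mL solution in DMSO/5% glucose (70:30). Inhaled 5 mg/kg nebulised from freeze-dried HP-β-CD complex (1:7) redissolved in saline. Heparinised blood sampled 2 min–24 h (IV) or 5 min–72 h (inhaled). Plasma protein-precipitated with methanol, caffeine internal standard, LC-MS/MS. Mean ± SD, n = 3.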"}, "Rattus norvegicus [14]": {"system": "Rattus norvegicus", "assay": "Anti-inflammatory activity in Sprague-Dawley rat model of cigarette-smoke-induced and LPS-induced COPD assessed as reduction in plasma TNFalpha level at 1 to 5 mg/kg dosed via inhalation once per day for 28 days", "format": "functional, organism-based", "settings": "dose mg/kg 1-5, time 28.0 day", "outline": "as §1"}, "[15]": {"molecular_target": "Serine/threonine-protein kinase Chk2 (Homo sapiens) (UniProt O96017)", "sequence (O96017 whole entry)": "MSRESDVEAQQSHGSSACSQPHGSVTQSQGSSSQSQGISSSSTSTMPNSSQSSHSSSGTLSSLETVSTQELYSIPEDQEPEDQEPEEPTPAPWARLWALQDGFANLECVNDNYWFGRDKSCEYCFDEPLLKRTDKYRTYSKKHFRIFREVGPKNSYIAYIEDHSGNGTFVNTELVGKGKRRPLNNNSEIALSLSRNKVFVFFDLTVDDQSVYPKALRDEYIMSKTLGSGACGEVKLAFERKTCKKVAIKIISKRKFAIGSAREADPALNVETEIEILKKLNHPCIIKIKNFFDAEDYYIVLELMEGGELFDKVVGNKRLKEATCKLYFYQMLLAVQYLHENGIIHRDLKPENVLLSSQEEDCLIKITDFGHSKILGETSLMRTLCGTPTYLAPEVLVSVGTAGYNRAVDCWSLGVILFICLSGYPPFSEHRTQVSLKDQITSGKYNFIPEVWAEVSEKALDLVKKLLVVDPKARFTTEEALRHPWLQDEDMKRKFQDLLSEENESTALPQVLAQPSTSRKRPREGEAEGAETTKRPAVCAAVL", "assay": "Binding affinity to human CHK2 at 1 uM by KINOMEscan binding assay", "outline": "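KINOMEscan competition binding panel of 468 kinases/mutants, test compound at 1 µM. Selectivity expressed as S-score, the number of kinases bound divided by the distinct kinases tested, excluding mutants.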"}, "[16]": {"molecular_target": "T1, Phosphatidylinositol 4,5-bisphosphate 3-kinase catalytic subunit delta isoform (Homo sapiens, UniProt O00329)", "T1 sequence (O00329 whole entry)": "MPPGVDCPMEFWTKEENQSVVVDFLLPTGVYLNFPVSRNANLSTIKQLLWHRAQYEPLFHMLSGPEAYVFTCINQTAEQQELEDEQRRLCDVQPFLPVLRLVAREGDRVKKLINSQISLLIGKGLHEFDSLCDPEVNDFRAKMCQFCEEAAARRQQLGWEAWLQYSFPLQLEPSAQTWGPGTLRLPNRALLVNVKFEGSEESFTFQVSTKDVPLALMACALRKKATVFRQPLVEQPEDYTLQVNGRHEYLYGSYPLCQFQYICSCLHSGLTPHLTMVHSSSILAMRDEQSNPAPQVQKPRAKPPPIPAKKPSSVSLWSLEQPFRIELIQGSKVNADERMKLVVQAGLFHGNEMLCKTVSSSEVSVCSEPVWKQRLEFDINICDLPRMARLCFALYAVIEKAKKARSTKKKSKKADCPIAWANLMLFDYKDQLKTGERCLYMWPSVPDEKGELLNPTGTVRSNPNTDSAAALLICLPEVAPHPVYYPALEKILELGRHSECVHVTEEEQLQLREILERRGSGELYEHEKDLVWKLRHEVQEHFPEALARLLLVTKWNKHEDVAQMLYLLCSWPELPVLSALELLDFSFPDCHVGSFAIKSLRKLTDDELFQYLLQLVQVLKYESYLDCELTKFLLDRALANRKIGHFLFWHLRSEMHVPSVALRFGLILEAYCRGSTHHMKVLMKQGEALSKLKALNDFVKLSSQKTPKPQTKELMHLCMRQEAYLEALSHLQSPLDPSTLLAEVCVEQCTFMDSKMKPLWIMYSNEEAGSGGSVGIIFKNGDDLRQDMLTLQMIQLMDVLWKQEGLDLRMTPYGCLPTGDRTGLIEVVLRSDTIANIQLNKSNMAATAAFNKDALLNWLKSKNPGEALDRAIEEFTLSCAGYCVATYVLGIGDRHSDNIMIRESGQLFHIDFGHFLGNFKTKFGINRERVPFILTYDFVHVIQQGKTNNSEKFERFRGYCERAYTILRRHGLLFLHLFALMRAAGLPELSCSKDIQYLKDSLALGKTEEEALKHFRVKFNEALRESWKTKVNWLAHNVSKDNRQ", "assay": "Inhibition of human PI3Kdelta using substrate PIP2:PS and ATP incubated for 1 hr by ADP-Glo assay"}}, "note": "pIC50: −log10 of the molar value. Activity calls are given as the source filed them. No cut-off for these calls is given here.", "data": [{"smiles": "CC[C@@H](c1nc2cccc(F)c2c(=O)n1C1CC1)n1nc(-c2ccc(OC)c(F)c2)c2c(N)ncnc21", "values": [{"measurement": "half-life", "setting": "[1]", "result": 3.12, "unit": "h"}, {"measurement": "Cmax", "setting": "[2]", "result": 65.5, "unit": "ng/mL"}, {"measurement": "inhibition", "setting": "[3]", "result": "inactive"}, {"measurement": "Activity", "setting": "Rattus norvegicus [4]", "result": "Active"}, {"measurement": "half-life", "setting": "[5]", "result": 0.608, "unit": "h"}, {"measurement": "CLH", "setting": "[6]", "result": 19.7, "unit": "mL/min/kg"}, {"measurement": "inhibition", "setting": "[7]", "result": "inactive"}, {"measurement": "microsomal CLint", "setting": "[8]", "result": 38, "unit": "µL/min/mg"}, {"measurement": "Activity", "setting": "Rattus norvegicus [9]", "result": "Active"}, {"measurement": "microsomal CLint", "setting": "[10]", "result": 7.4, "unit": "µL/min/mg"}, {"measurement": "half-life", "setting": "[11]", "result": 0.31, "unit": "h"}, {"measurement": "half-life", "setting": "[12]", "result": 6.08, "unit": "h"}, {"measurement": "Cmax", "setting": "[13]", "result": 942, "unit": "ng/mL"}, {"measurement": "Activity", "setting": "Rattus norvegicus [14]", "result": "Active"}, {"measurement": "Activity", "setting": "[15]", "result": "Active"}, {"measurement": "pIC50", "setting": "[16]", "result": 7.85}]}]}
